The subject of experiment [1] is MT4. Briefly: Effective concentration to achieve 50% protection of MT-4 cells against the cytopathic effect of HIV-1. Type of experiment: functional, cell-based.
In experiment [2] the test system is MT4. As to the kind of experiment: Selectivity index for CC50 (cytotoxic concentration based on the reduction of the viability of mock-infected MT-4 cells) to that of EC50 against HIV-1. Type of experiment: functional. Put shortly: (§1)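 MT-4 cells at 3 × 10^5 cells/mL were infected with HIV-1 IIIB or HIV-2 ROD at 100 CCID50/mL, or mock-infected, alongside serial compound dilutions. Viability was read by MTT after 5 days at 37 °C. CC50 comes from mock-infected cells and EC50 from protection against cytopathicity. Index = CC50/EC50.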

The subject of experiment [3] is MT4. Briefly: Effective concentration to achieve 50% protection of MT-4 cells against the cytopathic effect of HIV-2. Type of experiment: functional, cell-based.
The subject of experiment [4] is MT4. Briefly: Selectivity index for CC50 (cytotoxic concentration based on reduction of viability of mock-infected MT-4 cells) to that of EC50 against HIV-2. Type of experiment: functional. An outline of the steps: as §1
The test system of the next experiment is HuT78. Briefly: Giant-cell formation between persistently HIV-1 infected HUT-78 cells and uninfected MOLT-4 cells. Type of experiment: functional, cell-based. An outline of the steps:
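MOLT-4 cells were co-cultured with an equal number of HUT-78 cells persistently infected with HIV-1 IIIB or HIV-2 ROD, with varying compound concentrations. Syncytia were counted by flow cytofluorography after 24 h. EC50 is the concentration giving 50% protection against giant-cell formation.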

Experiment [5] in a line: In vitro anticoagulant activity determined by clotting test of activated partial thromboplastin time (APTT) on a pool of human plasma. Type of experiment: functional. An outline of the steps:
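Activated partial thromboplastin time clotting test on pooled human plasma, run on an automatic coagulometer. Activities were calculated according to the European Pharmacopoeia.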

Setting [6] is: Homo sapiens, MT4, read-out: EC50.
Setting [7] is: Homo sapiens, HuT78, read-out: EC50.

Consider `CCCCCC(=O)OC/C(=C\C(=O)[O-])OC1OC(COS(=O)(=O)[O-])C(OC2OC(C(=O)[O-])C(OC3OC(COS(=O)(=O)[O-])C(OC4OC(C(=O)[O-])C(OC5OC(CS(=O)(=O)[O-])C(O)C(OC(=O)CCCCC)C5NS(=O)(=O)[O-])C(OC(=O)CCCCC)C4OS(=O)(=O)[O-])C(OC(=O)CCCCC)C3NS(=O)(=O)[O-])C(OC(=O)CCCCC)C2OS(=O)(=O)[O-])C(OC(=O)CCCCC)C1NS(=O)(=O)[O-].[Na+].[Na+].[Na+].[Na+].[Na+].[Na+].[Na+].[Na+].[Na+].[Na+].[Na+]` (stereo in doubt; 2e), for which the concentration giving a half-maximal response (EC50) in the experiment with MT4 [1] (mt4) stood at 0.31 µg/mL; in the experiment with MT4 [3] (mt4), 1.71 µg/mL; in the experiment with HuT78 (hut78), 2.9 µg/mL. In addition, the results for the Selectivity index in the experiment with MT4 [2] and in the experiment with MT4 [4] were greater than 1613 and greater than 294, respectively. The compound also returned an APTT in experiment [5] of 7 IU mg-1.

For the compound `CCCC(=O)OC/C(=C\C(=O)[O-])O[C@H]1O[C@H](COS(=O)(=O)[O-])[C@@H](O[C@@H]2O[C@@H](C(=O)[O-])[C@@H](O[C@H]3O[C@H](COS(=O)(=O)[O-])[C@@H](O[C@@H]4O[C@@H](C(=O)[O-])[C@@H](O[C@H]5O[C@H](CS(=O)(=O)[O-])[C@@H](O)[C@H](OC(=O)CCC)[C@H]5NS(=O)(=O)[O-])[C@H](OC(=O)CCC)[C@H]4OS(=O)(=O)[O-])[C@H](OC(=O)CCC)[C@H]3NS(=O)(=O)[O-])[C@H](OC(=O)CCC)[C@H]2OS(=O)(=O)[O-])[C@H](OC(=O)CCC)[C@H]1NS(=O)(=O)[O-].[Na+].[Na+].[Na+].[Na+].[Na+].[Na+].[Na+].[Na+].[Na+].[Na+].[Na+]` (stereo in doubt; 4c), the figures for the EC50 in the experiment with MT4 [1] (mt4), with MT4 [3] (mt4) and in the experiment on HuT78 (hut78) were 5 µg/mL, 0.01 µg/mL and 57.5 µg/mL, respectively. For the same compound, the results for the Selectivity index with MT4 [2] and in the experiment on MT4 [4] were 80 and 40000, respectively. In experiment [5], this compound returned an APTT of 2.7 IU mg-1.

`CCCC(=O)OC/C(=C\C(=O)[O-])O[C@H]1O[C@H](COS(=O)(=O)[O-])[C@@H](O[C@@H]2O[C@@H](C(=O)[O-])[C@@H](O[C@H]3O[C@H](COS(=O)(=O)[O-])[C@@H](O[C@@H]4O[C@@H](C(=O)[O-])[C@@H](O[C@H]5O[C@H](CS(=O)(=O)[O-])[C@@H](O)[C@H](OC(=O)CCC)[C@H]5NS(=O)(=O)[O-])[C@H](OC(=O)CCC)[C@H]4OS(=O)(=O)[O-])[C@H](OC(=O)CCC)[C@H]3NS(=O)(=O)[O-])[C@H](OC(=O)CCC)[C@H]2OS(=O)(=O)[O-])[C@H](OC(=O)CCC)[C@H]1NS(=O)(=O)[O-].[Na+].[Na+].[Na+].[Na+].[Na+].[Na+].[Na+].[Na+].[Na+].[Na+].[Na+]` (stereo in doubt; 4i): the figures for the 50% effective concentration (EC50) with MT4 [1] (mt4), in the experiment on MT4 [3] (mt4) and in the experiment with HuT78 (hut78) were 0.27 µg/mL, 0.16 µg/mL and 2.1 µg/mL, respectively. In addition, the Selectivity index in the experiment on MT4 [2] was greater than 1852; with MT4 [4], greater than 2941. The same compound came in with an APTT in experiment [5] of 16.8 IU mg-1.

As to `CCCC(=O)OC/C(=C\C(=O)[O-])O[C@H]1O[C@H](COS(=O)(=O)[O-])[C@@H](O[C@@H]2O[C@@H](C(=O)[O-])[C@@H](O[C@H]3O[C@H](COS(=O)(=O)[O-])[C@@H](O[C@@H]4O[C@@H](C(=O)[O-])[C@@H](O[C@H]5O[C@H](CS(=O)(=O)[O-])[C@@H](O)[C@H](OC(=O)CCC)[C@H]5NS(=O)(=O)[O-])[C@H](OC(=O)CCC)[C@H]4OS(=O)(=O)[O-])[C@H](OC(=O)CCC)[C@H]3NS(=O)(=O)[O-])[C@H](OC(=O)CCC)[C@H]2OS(=O)(=O)[O-])[C@H](OC(=O)CCC)[C@H]1NS(=O)(=O)[O-].[Na+].[Na+].[Na+].[Na+].[Na+].[Na+].[Na+].[Na+].[Na+].[Na+].[Na+]` (stereo in doubt; 3d), the EC50 was 0.21 µg/mL in the experiment on MT4 [1] (mt4), 0.36 µg/mL with MT4 [3] (mt4) and 10.3 µg/mL in the experiment with HuT78 (hut78). Further, the Selectivity index in the experiment with MT4 [2] came to 1480; in the experiment on MT4 [4], 914. In experiment [5], this compound displayed an APTT of 9 IU mg-1.

In the case of `CCCCCC(=O)OCC1OC(OC2C(C(=O)[O-])OC(OC3C(NC(C)=O)C(OC4C(C(=O)[O-])OC(C)C(OC(=O)CCCCC)C4O)OC(COC(=O)CCCCC)C3OS(=O)(=O)[O-])C(OC(=O)CCCCC)C2OC(=O)CCCCC)C(NC(C)=O)C(OC)C1OS(=O)(=O)[O-].[Na+].[Na+].[Na+].[Na+]` (stereo not given), the concentration giving a half-maximal response (EC50) in the experiment on MT4 [1] (setting [6]) amounted to 19.4 µg/mL; in the experiment with MT4 [3] (setting [6]), 5.4 µg/mL; in the experiment with HuT78 (setting [7]), 41 µg/mL. The Selectivity index in the experiment on MT4 [2] was found to be 4; in the experiment on MT4 [4], 17.5. This compound also gave an APTT in experiment [5] of 3.4 IU mg-1.

Regarding `O=C([O-])/C=C(\COC(=O)c1ccccc1)OC1OC(COS(=O)(=O)[O-])C(OC2OC(C(=O)[O-])C(OC3OC(COS(=O)(=O)[O-])C(OC4OC(C(=O)[O-])C(OC5OC(COS(=O)(=O)[O-])C(O)C(OC(=O)c6ccccc6)C5NS(=O)(=O)[O-])C(OC(=O)c5ccccc5)C4OS(=O)(=O)[O-])C(OC(=O)c4ccccc4)C3NS(=O)(=O)[O-])C(OC(=O)c3ccccc3)C2OS(=O)(=O)[O-])C(OC(=O)c2ccccc2)C1NS(=O)(=O)[O-].[Na+].[Na+].[Na+].[Na+].[Na+].[Na+].[Na+].[Na+].[Na+].[Na+].[Na+]` (stereo not given), the EC50 worked out at 0.1 µg/mL with MT4 [1] (setting [6]), 0.2 µg/mL with MT4 [3] (setting [6]) and 3 µg/mL with HuT78 (setting [7]). Moreover, the values for the Selectivity index with MT4 [2] and in the experiment with MT4 [4] were greater than 5000 and greater than 2500, respectively. The compound also returned an APTT in experiment [5] of 8 IU mg-1.

On to `CCCCCC(=O)O[C@@H]1[C@@H](OC(C)=O)[C@H](O[C@H]2[C@H](OS(=O)(=O)[O-])[C@@H](NS(=O)(=O)[O-])[C@@H](O[C@H]3[C@H](OC(=O)CCCCC)[C@@H](OS(=O)(=O)[O-])[C@H](O[C@H]4[C@H](OC(=O)CCCCC)[C@@H](CO)O[C@@H]4COS(=O)(=O)[O-])O[C@H]3C(=O)[O-])O[C@@H]2COS(=O)(=O)[O-])O[C@H](C(=O)[O-])[C@H]1O[C@H]1O[C@H](COS(=O)(=O)[O-])[C@@H](O[C@@H]2O[C@@H](C(=O)[O-])[C@@H](O)[C@H](OC(=O)CCCCC)[C@H]2OC(C)=O)[C@H](OC(=O)CCCCC)[C@H]1NC(C)=O.[Na+].[Na+].[Na+].[Na+].[Na+].[Na+].[Na+].[Na+].[Na+]`, for which the EC50 in the experiment with MT4 [1] (setting [6]) is greater than 100 µg/mL; with MT4 [3] (setting [6]) it was 5.4 µg/mL; with HuT78 (setting [7]) it was 8.9 µg/mL. For the same compound, the figures for the Selectivity index with MT4 [2] and in the experiment on MT4 [4] were less than 1 and 9, respectively. For the same compound, the APTT in experiment [5] came out at 4 IU mg-1.

Turning to `CCCC(=O)OC/C(=C\C(=O)[O-])O[C@H]1O[C@H](COS(=O)(=O)[O-])[C@@H](O[C@@H]2O[C@@H](C(=O)[O-])[C@@H](O[C@H]3O[C@H](COS(=O)(=O)[O-])[C@@H](O[C@@H]4O[C@@H](C(=O)[O-])[C@@H](O[C@H]5O[C@H](CS(=O)(=O)[O-])[C@@H](O)[C@H](OC(=O)CCC)[C@H]5NS(=O)(=O)[O-])[C@H](OC(=O)CCC)[C@H]4OS(=O)(=O)[O-])[C@H](OC(=O)CCC)[C@H]3NS(=O)(=O)[O-])[C@H](OC(=O)CCC)[C@H]2OS(=O)(=O)[O-])[C@H](OC(=O)CCC)[C@H]1NS(=O)(=O)[O-].[Na+].[Na+].[Na+].[Na+].[Na+].[Na+].[Na+].[Na+].[Na+].[Na+].[Na+]` (stereo in doubt; 4d), the EC50 in the experiment with MT4 [1] (mt4) was 1.31 µg/mL; in the experiment with MT4 [3] (mt4), 0.04 µg/mL; with HuT78 (hut78) it was 37.3 µg/mL. Further, the Selectivity index is given as greater than 382 in the experiment on MT4 [2] and greater than 12500 in the experiment with MT4 [4]. In experiment [5], this compound displayed an APTT of 2.9 IU mg-1.

As to `CCCC(=O)OCC1OC(OC2C(C(=O)[O-])OC(OC3C(NC(C)=O)C(OC4C(C(=O)[O-])OC(C)C(OC(=O)CCC)C4O)OC(COC(=O)CCC)C3OS(=O)(=O)[O-])C(OC(=O)CCC)C2OC(=O)CCC)C(NC(C)=O)C(OC)C1OS(=O)(=O)[O-].[Na+].[Na+].[Na+].[Na+]` (stereo not given), the concentration for a half-maximal effect (EC50) was 54.2 µg/mL in the experiment on MT4 [1] (setting [6]), 18 µg/mL with MT4 [3] (setting [6]) and greater than 100 µg/mL in the experiment on HuT78 (setting [7]). Also, the results for the Selectivity index with MT4 [2] and in the experiment with MT4 [4] were 8 and 25, respectively. This compound also showed an APTT in experiment [5] of 3.7 IU mg-1.

Consider `CC(=O)N[C@H]1[C@@H](O[C@H]2[C@H](OC(C)=O)[C@@H](OC(C)=O)[C@H](O[C@H]3[C@@H](OS(=O)(=O)[O-])[C@@H](NS(=O)(=O)[O-])[C@@H](O[C@@H]4C(C(=O)[O-])O[C@@H](O[C@H]5[C@H](OC(C)=O)[C@@H](CO)O[C@@H]5COS(=O)(=O)[O-])[C@H](OS(=O)(=O)[O-])[C@H]4OC(C)=O)O[C@@H]3COS(=O)(=O)[O-])O[C@@H]2C(=O)[O-])O[C@H](COS(=O)(=O)[O-])[C@@H](O[C@@H]2O[C@@H](C(=O)[O-])[C@@H](O)[C@H](OC(C)=O)[C@H]2OC(C)=O)[C@@H]1OC(C)=O.[Na+].[Na+].[Na+].[Na+].[Na+].[Na+].[Na+].[Na+].[Na+]` (stereo not given in full), for which the values for the EC50 with MT4 [1] (setting [6]), in the experiment on MT4 [3] (setting [6]) and in the experiment on HuT78 (setting [7]) were 6.5 µg/mL, 0.46 µg/mL and 6.4 µg/mL, respectively. Besides, the Selectivity index in the experiment with MT4 [2] was found to be 76; in the experiment on MT4 [4] it was 1087. In experiment [5], the APTT is 26 IU mg-1.

For the origin of these results see ChEMBL document CHEMBL1126896, “Preparation and anti-HIV activity of O-acylated heparin and dermatan sulfate derivatives with low anticoagulant effect” (J Med Chem, 1993).
